Measured values from ChEMBL document CHEMBL4145647, “Aniline-Tetramic Acids from the Deep-Sea-Derived Fungus Cladosporium sphaerospermum L3P3 Cultured with the HDAC Inhibitor SAHA” (J Nat Prod, 2018).
Counter-ions that a name gives are not always drawn.

What was measured:
PC-3 = experiment: Cytotoxicity against human PC3 cells after 72 hrs by SRB assay; settings: PC-3, 72 h
K562 = experiment: Cytotoxicity against human K562 cells after 72 hrs by MTT assay; format: functional, cell-based; settings: K562, 72 h
How it was run: (§1)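 Cells were checked for viability by Trypan blue counting, then plated at 8000 cells/well and exposed to test solution for 72 h. MTT reagents were then added, followed by a further 10 h incubation. Absorbance was read at 570 nm and IC50 reported in μM. Doxorubicin was the positive control.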

HL-60 = experiment: Cytotoxicity against human HL60 cells after 72 hrs by MTT assay; format: functional, cell-based; settings: HL-60, 72 h
How it was run: as §1

HCT-116 = experiment: Cytotoxicity against human HCT116 cells after 72 hrs by SRB assay; settings: HCT-116, 72 h
MGC-803 = experiment: Cytotoxicity against human MGC803 cells after 72 hrs by SRB assay; settings: MGC-803, 72 h
SH-SY5Y = experiment: Cytotoxicity against human SH-SY5Y cells after 72 hrs by SRB assay

Compound | IC50 (PC-3) [µM] | IC50 (K562) [µM] | IC50 (HL-60) [µM] | IC50 (HCT-116) [µM] | IC50 (MGC-803) [µM] | IC50 (SH-SY5Y) [µM]
COc1cccc2c1C(=O)c1c(O)c3c(c(O)c1C2=O)C[C@@](O)(C(=O)CO)C[C@@H]3O[C@H]1C[C@H](N)[C@H](O)[C@H](C)O1 [DOXORUBICIN HYDROCHLORIDE] | 1 | – | – | – | – | –
CC(C)=C1NC(=O)C(=C(C[C@H](C[C@H](C)O)Nc2ccccc2)Nc2ccccc2)C1=O | 18 | 5.9 | 7.5 | 14 | > 30 | > 30
CC(C)=C1NC(=O)C(=C(C[C@@H](C[C@H](C)O)Nc2ccccc2)Nc2ccccc2)C1=O | > 30 | 6.8 | 7.8 | > 30 | > 30 | > 30
CO[C@H](CC(Nc1ccccc1)=C1C(=O)NC(=C(C)C)C1=O)C[C@H](C)O | 13 | 4.1 | 2.8 | 11 | 19 | 12
CO[C@@H](CC(Nc1ccccc1)=C1C(=O)NC(=C(C)C)C1=O)C[C@H](C)O | > 30 | > 30 | > 30 | > 30 | > 30 | > 30
CC(C)=C1NC(=O)C(=C2C=CC[C@H](C)O2)C1=O | 11 | 4.5 | 6.6 | 12 | 22 | 15
